From ChEMBL document CHEMBL4513216, “Probing the Open Global Health Chemical Diversity Library for Multistage-Active Starting Points for Next-Generation Antimalarials” (ACS Infect Dis, 2020)

Assay: Toxicity liver stage against HepG2, at 10uM
Type: cell-based
Design: test concentration 10 uM, cell line HepG2-A16-CD81EGFP
Details: human, HepG2-A16-CD81EGFP cells; read-out: INHIBITION
Method in brief: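 Uninfected HepG2-A16-CD81EGFP cells, 3 × 10^3 per well, 1536-well, plated on prespotted compound at 10 μM final, parasite-free screening media added to match infected plates; puromycin 10 μM positive, DMSO 0.5% negative; run in parallel with 48 h PbLuc assay at 37 °C, 5% CO2; viability by CellTiter-Glo luminescence, normalized to controls.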

Structure (SMILES) | cytotoxicity at 10 µM [%]
NC(=O)C1CCN(C(=O)CCSCc2ccccc2)CC1 | 4.22
Cn1c(CO[C@H]2CN(S(C)(=O)=O)C[C@H]2F)nc2ccccc21 | -0.714
CC(C)NC[C@H]1COCc2nc3cccnc3n21 | -5.38
COc1ccc(C(=O)NCCN2CCC(c3cccs3)CC2)cc1OC | -0.493
CC(C)CC(=O)N1CCC2(CC1)[C@@H]1CN(C(=O)N(C)C)C[C@@H]1C(=O)N2C | 4.85
O=C(C1CCOCC1)N1CC[C@@H](O)[C@@H]1Cc1ccccc1 | 0.375
COc1ncnc2c1CCN(C(=O)NCc1cccc(F)c1)CC2 | -7.27
O=C(C1CCCO1)N1CC[C@@H]2CN(Cc3ccccc3)S(=O)(=O)[C@@H]2CC1 (stereo not given in full) | 12.9
O=C(N[C@@H]1CN(c2ncc(F)cn2)[C@@H]2COC[C@@H]21)c1cscn1 | -139
CN1CCC2(CC1)CN(C)C(=O)C[C@@H]2C(F)(F)F | -144
CN(C)Cc1nn(C)c2c1CCN(C(=O)c1cccnc1)C2 | 6.24
COCCc1noc(-c2ccc(=O)[nH]c2)n1 | -3.61
COc1ccc(Cl)cc1-c1nc(N)nc(N)n1 | 1.57
COc1cccc(N2CCN(CC(O)c3ccc(C)cc3)CC2)c1 (stereo not given) | -11.6
Cc1ccccc1OC1CCN(CC(=O)Nc2cn(C)nc2C)CC1 | -0.0825
Cc1n[nH]c(C)c1CC(=O)N1CC[C@@](C)(O)[C@H](Oc2ccccc2)C1 | 2.85
CCCN1CCCCCC1Cc1c(C(=O)NC)sc2ccccc12 (stereo not given) | 8.53
Cc1ccc2c(CC(=O)N3C[C@@H](O)[C@H](N(C)C)C3)coc2c1 | 10.4
CC(=O)N1CCC(c2cncc(N3CCCCCC3)n2)CC1 | 11.3
O=C(CC1CC1)N1CCC(O)(CN2CCN(c3ccccc3)CC2)C1 (stereo not given) | -11.2
Cn1nccc1CN1CCCC(COc2ccccc2F)C1 (stereo not given) | -9.54
Cc1c(C(=O)NC2CCCOC2)nnn1-c1ccccc1 (stereo not given) | -24.5
Cc1cc(C2CCN(S(=O)(=O)c3cn(C)cn3)CC2)ccn1 | -32.6
Cc1nc(C2CCCN2C(=O)CC2CCCC2)ncc1C(N)=O (stereo not given) | -21.7
O=C(NC1CCCc2nc(N3CCOCC3)ncc21)C1CCCCC1 (stereo not given) | -19.9
COCC(=O)N1CCC(Cc2nccnc2-c2c(C)n[nH]c2C)C1 (stereo not given) | -11.7
CN(C)CC1(O)CCN(S(=O)(=O)c2ccc(Cl)cc2)C1 (stereo not given) | -13.9
Cc1ccsc1C(=O)N1CCCC(c2[nH]ncc2S(C)(=O)=O)C1 (stereo not given) | -5.39

Structure (SMILES) | cytotoxicity at 10 µM [%]
Nc1ncnc2c1ncn2[C@H]1CCN(Cc2ccsc2)CC[C@@H]1O | -4.25
Cc1ccc(-c2cc(N)c(=O)n(CC(=O)NCC3CC3)n2)s1 | 10.3
NCc1cnn(-c2ccccc2C(=O)NCc2ccncc2)c1 | -1.78
CCOCC1CCN(C(=O)C(c2c(F)cccc2F)N(C)C)CC1 (stereo not given) | -3.12
CCc1ccc(C(NCC(N)=O)C(C)(C)C)o1 (stereo not given) | -7.21
CCC(c1ccc(F)cc1)N1CCn2c(CO)nnc2C1 (stereo not given) | -9.15
Cn1c(CO)cnc1SC1CCCN(c2ccccc2F)C1=O (stereo not given) | -4
Cc1nc(-c2cc(C(=O)NC(C)(C(=O)O)C(C)C)co2)cs1 (stereo not given) | 1.84
O=C(c1sccc1-n1cnnn1)N1CCCCC1 | 6.56
Cc1ccccc1N1CCN(CCS(=O)(=O)c2ccc(Br)cc2)CC1 | 18.7
CN(C)C1Cc2ccccc2N(S(=O)(=O)c2ccccc2C#N)C1 (stereo not given) | 0.71
Cc1nn(C)c(N2CCCN(C)CC2)c1CNC(=O)CCC(C)C | -1.08
Cc1nn(CC(C)C)c(C)c1CC(=O)N1CCCC(NS(C)(=O)=O)C1 (stereo not given) | 6.29
COc1ccc2oc(C(C)NC(=O)NCc3noc(C)n3)c(C)c2c1 (stereo not given) | 5.08
Cc1nnc(NC(=O)CN2CCc3c(nc(C(C)C)n3C)C2)s1 | -1.94
C1CCC(NC2CCCN(Cc3noc(C4CC4)n3)C2)C1 (stereo not given) | -5.05
Cc1csc(C2CCCCN2C(=O)COCc2nc(C)no2)n1 (stereo not given) | 1.09
CNS(=O)(=O)CC(=O)N(Cc1c(F)cccc1Cl)C1CC1 | 4.71
CC(C)CNC(=O)c1ccc(NC(=O)NC(C)(C)CO)cc1Cl | 6.27
CC(C)n1nc2c(cc1=O)CN(CC(=O)N(C)c1nccs1)CC2 | -9.94
COc1ccc(C)cc1-n1ccc(C(=O)NCC2CCCOC2)n1 (stereo not given) | -2.51
Cn1nnnc1SCC1Cc2ccccc2O1 (stereo not given) | 14.9
CC(C)(C)OC(=O)NC1(c2noc(-c3ccoc3)n2)CCC1 | 3.12
COc1cc(CNC(C)Cn2ccnc2)cc2c1OCCO2 (stereo not given) | -94.1
CCNC(=O)c1cnc(Cc2ccc(F)cc2)s1 | 4.44
CC(CNC(=O)c1ccc(Cl)cc1I)N1CCCC1 (stereo not given) | -5.69
CN(C)c1cc(C(=O)NCCc2nnc(-c3ccco3)[nH]2)ccn1 | -0.653
